Test results taken from ChEMBL document CHEMBL1144020, “Development of prodrug 4-chloro-3-(5-methyl-3-{[4-(2-pyrrolidin-1-ylethoxy)phenyl]amino}-1,2,4-benzotriazin-7-yl)phenyl benzoate (TG100801): a topically administered therapeutic candidate in clinical trials for the treatment of age-related macular degeneration” (J Med Chem, 2008).

What was measured:
[1] = Stability at 120 degC after 1 hr; assay type: physicochemical; conditions: read-out: Stability
In short: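 Prodrugs at 0.5% in 0.5% HPMC/5% dextrose, pH 6.7, in closed vials, autoclaved at 120 °C for 1 h. After cooling, percent remaining was assessed by reverse-phase HPLC with diode-array and ELSD detection.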

[2] = target: Vascular endothelial growth factor receptor 2 (Homo sapiens, UniProt P35968); assay: Inhibition of VEGFR2
[3] = target: Proto-oncogene tyrosine-protein kinase Src (Homo sapiens, UniProt P12931); assay: Inhibition of Src
[4] = Stability in Dutch-belted rabbit eye assessed as hydrolysis rate; assay type: ADME, tissue-based, Oryctolagus cuniculus
In short: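 Two Dutch-Belted rabbit eyeballs were homogenized in 1× RIPA buffer. Prodrug (from 1 mg/mL DMSO stock) was added to a final 5 µg/mL and kept at 37 °C, sampled at 0, 0.25, 1, 2 and 6 h. Controls were prodrug in RIPA buffer for 120 min at 37 °C. Supernatants were analyzed by LC/MS/MS for prodrug and released parent phenol.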

Sequence of Vascular endothelial growth factor receptor 2 (P35968 whole entry): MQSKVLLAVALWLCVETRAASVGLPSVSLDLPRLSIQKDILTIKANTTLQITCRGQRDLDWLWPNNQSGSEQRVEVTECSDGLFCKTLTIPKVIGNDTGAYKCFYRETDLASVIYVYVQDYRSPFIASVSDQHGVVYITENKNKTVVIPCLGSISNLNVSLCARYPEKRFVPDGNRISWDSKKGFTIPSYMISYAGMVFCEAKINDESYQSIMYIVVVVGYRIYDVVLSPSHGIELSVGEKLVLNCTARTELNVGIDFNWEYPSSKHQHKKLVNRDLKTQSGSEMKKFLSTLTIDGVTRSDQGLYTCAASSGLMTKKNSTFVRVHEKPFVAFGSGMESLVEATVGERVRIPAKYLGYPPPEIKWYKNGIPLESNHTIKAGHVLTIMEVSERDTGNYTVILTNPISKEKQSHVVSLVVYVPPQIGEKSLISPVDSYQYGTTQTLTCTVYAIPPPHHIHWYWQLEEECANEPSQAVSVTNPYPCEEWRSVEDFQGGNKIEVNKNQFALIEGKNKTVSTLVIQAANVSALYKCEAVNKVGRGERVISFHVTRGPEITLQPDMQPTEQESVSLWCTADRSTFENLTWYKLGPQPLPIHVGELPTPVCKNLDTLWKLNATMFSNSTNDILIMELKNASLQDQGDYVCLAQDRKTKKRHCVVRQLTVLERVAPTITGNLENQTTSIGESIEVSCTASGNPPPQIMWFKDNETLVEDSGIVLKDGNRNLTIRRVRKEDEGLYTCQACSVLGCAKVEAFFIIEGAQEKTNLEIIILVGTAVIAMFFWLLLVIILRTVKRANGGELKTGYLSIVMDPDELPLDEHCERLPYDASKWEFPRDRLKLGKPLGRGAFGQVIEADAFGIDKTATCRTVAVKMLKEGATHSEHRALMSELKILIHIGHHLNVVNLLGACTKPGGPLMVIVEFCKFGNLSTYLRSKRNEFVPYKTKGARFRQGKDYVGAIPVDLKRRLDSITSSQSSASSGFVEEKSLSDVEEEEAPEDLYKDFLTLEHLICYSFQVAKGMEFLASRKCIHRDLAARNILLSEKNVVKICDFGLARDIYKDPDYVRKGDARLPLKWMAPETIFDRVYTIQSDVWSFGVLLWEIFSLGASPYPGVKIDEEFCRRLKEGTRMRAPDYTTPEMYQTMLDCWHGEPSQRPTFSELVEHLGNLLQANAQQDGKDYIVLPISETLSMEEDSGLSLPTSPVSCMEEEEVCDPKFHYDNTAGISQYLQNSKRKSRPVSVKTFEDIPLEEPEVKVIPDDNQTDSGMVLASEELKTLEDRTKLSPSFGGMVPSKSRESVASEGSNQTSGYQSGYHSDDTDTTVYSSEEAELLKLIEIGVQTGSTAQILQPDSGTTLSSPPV
Sequence of Proto-oncogene tyrosine-protein kinase Src (P12931 2-536 limits assumed): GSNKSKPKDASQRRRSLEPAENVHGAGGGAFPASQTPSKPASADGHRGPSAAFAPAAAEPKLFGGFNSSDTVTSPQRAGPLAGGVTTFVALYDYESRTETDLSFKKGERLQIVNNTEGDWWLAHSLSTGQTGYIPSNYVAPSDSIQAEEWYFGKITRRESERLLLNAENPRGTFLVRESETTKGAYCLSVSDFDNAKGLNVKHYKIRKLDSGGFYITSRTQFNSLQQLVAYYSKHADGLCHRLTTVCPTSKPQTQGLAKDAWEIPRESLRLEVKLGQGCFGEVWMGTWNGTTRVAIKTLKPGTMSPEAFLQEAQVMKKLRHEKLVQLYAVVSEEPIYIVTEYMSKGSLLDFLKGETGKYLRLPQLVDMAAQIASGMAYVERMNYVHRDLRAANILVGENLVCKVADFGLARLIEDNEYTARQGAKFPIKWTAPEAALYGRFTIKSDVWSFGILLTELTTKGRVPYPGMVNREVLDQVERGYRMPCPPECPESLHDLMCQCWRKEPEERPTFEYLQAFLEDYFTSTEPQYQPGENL

Cc1cc(-c2cc(OP(=O)(O)O)ccc2Cl)cc2nnc(Nc3ccc(OCCN4CCCC4)cc3)nc12
remaining at 1 h [1]: < 20%

Cc1cc(-c2cc(O)ccc2Cl)cc2nnc(Nc3ccc(CCCN4CCCC4)cc3)nc12
IC50 [2]: 2.7 nM | IC50 [3]: 1.5 nM

Cc1cc(-c2cc(OC(=O)C(C)C)ccc2Cl)cc2nnc(Nc3ccc(OCCN4CCCC4)cc3)nc12
remaining at 1 h [1]: 50%

Cc1cc(-c2cc(OC(=O)CN)ccc2Cl)cc2nnc(Nc3ccc(OCCN4CCCC4)cc3)nc12
remaining at 1 h [1]: < 20%

Cc1cc(-c2ccccc2)cc2nnc(Nc3ccc(OCCN4CCCC4)cc3)nc12
IC50 [2]: 530 nM

Cc1cc(-c2cc(OC(=O)c3cccnc3)ccc2Cl)cc2nnc(Nc3ccc(OCCN4CCCC4)cc3)nc12
remaining at 1 h [1]: 50%

Cc1cc(-c2cc(OC(=O)C(C)(C)C)ccc2Cl)cc2nnc(Nc3ccc(OCCN4CCCC4)cc3)nc12
Stability [4]: 172 ng/mL/h | remaining at 1 h [1]: > 90%

Cc1cc(-c2cc(OC(=O)c3ccc(CN4CCOCC4)cc3)ccc2Cl)cc2nnc(Nc3ccc(OCCN4CCCC4)cc3)nc12
remaining at 1 h [1]: > 90%

Cc1cc(-c2cc(O)ccc2Cl)cc2nnc(Nc3ccc(C(=O)N4CCNCC4)cc3)nc12
IC50 [2]: 1.8 nM
